Key:
Jurkat cells [1] = assay: LDH release cytotoxicity; format: cell-based, human; conditions: 10 μM, 37 °C; for Cytotoxicity by LDH release (in words): 10 min or 60 min
Method in brief: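 Jurkat cells exposed to 10 μM lipopeptide at 37 °C for 10 or 60 min, then the plate was centrifuged at 250 × g for 4 min. Released LDH in the supernatant was read using tetrazolium substrate (RT, 30 min, dark) at 490 nm. Controls were spontaneous release, lysis-solution maximum, volume correction and medium background. % cytotoxicity = (experimental − spontaneous)/(maximum − spontaneous) × 100. Triplicate.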

Jurkat cells [2] = assay: Cellular uptake of FITC-labelled LPs by flow cytometry; format: cell-based, human; conditions: 10 μM, 10 min, 37 °C

Structure (SMILES) | Cytotoxicity by LDH release (in words) (Jurkat cells [1]) | Cytotoxicity (LDH release, % of maximum) (Jurkat cells [1]; 60 min, triplicate, mean ± SD) [%] | Signal intensity relative to C14R11 (C14R11 set as 1) (Jurkat cells [2]) [fold]
CCCCCCCCCCCC(=O)NCCC(=O)N[C@@H](CCCNC(=N)N)C(=O)N[C@@H](CCCNC(=N)N)C(=O)N[C@@H](CCCNC(=N)N)C(=O)N[C@@H](CCCNC(=N)N)C(=O)N[C@@H](CCCNC(=N)N)C(=O)N[C@@H](CCCNC(=N)N)C(=O)N[C@@H](CCCNC(=N)N)C(=O)N[C@@H](CCCCNC(=S)Nc1ccc2c(c1)C(=O)OC21c2ccc(O)cc2Oc2cc(O)ccc21)C(N)=O [C12R7] | didn’t exhibit any significant toxicity | – | –
CCCCCCCCCCCCCC(=O)NCCC(=O)N[C@@H](CCCNC(=N)N)C(=O)N[C@@H](CCCNC(=N)N)C(=O)N[C@@H](CCCNC(=N)N)C(=O)N[C@@H](CCCNC(=N)N)C(=O)N[C@@H](CCCNC(=N)N)C(=O)N[C@@H](CCCNC(=N)N)C(=O)N[C@@H](CCCNC(=N)N)C(=O)N[C@@H](CCCCNC(=S)Nc1ccc2c(c1)C(=O)OC21c2ccc(O)cc2Oc2cc(O)ccc21)C(N)=O [C14R7] | didn’t exhibit any significant toxicity | – | –
CCCCCCCCCCCCCC(=O)NCCC(=O)N[C@H](CCCNC(=N)N)C(=O)N[C@H](CCCNC(=N)N)C(=O)N[C@H](CCCNC(=N)N)C(=O)N[C@H](CCCNC(=N)N)C(=O)N[C@H](CCCNC(=N)N)C(=O)N[C@H](CCCNC(=N)N)C(=O)N[C@H](CCCNC(=N)N)C(=O)N[C@H](CCCNC(=N)N)C(=O)N[C@H](CCCNC(=N)N)C(=O)N[C@H](CCCNC(=N)N)C(=O)N[C@H](CCCNC(=N)N)C(=O)N[C@@H](CCCCNC(=S)Nc1ccc2c(c1)C(=O)OC21c2ccc(O)cc2Oc2cc(O)ccc21)C(N)=O [C14dR11] | – | 5.97 ± 0.9 | 5
CCCCCCCCCCCCCCCC(=O)NCCC(=O)N[C@@H](CCCNC(=N)N)C(=O)N[C@@H](CCCNC(=N)N)C(=O)N[C@@H](CCCNC(=N)N)C(=O)N[C@@H](CCCNC(=N)N)C(=O)N[C@@H](CCCNC(=N)N)C(=O)N[C@@H](CCCNC(=N)N)C(=O)N[C@@H](CCCNC(=N)N)C(=O)N[C@@H](CCCCNC(=S)Nc1ccc2c(c1)C(=O)OC21c2ccc(O)cc2Oc2cc(O)ccc21)C(N)=O [C16R7] | didn’t exhibit any significant toxicity | – | –

Reference: PMC3156442 (Molecular bioSystems, 2010)
